Among the data in ChEMBL document CHEMBL5678799 (Biochem J, 2009) are Activity and inhibition values, retold here.

For experiment [1], the target named is MAP/microtubule affinity-regulating kinase 3 (Homo sapiens) (UniProt P27448). The experiment in a line: Inhibition of recombinant human N-terminal His6-tagged MARK3 (2 to 729 residues) expressed in baculovirus infected Sf21 cells assessed as remaining activity at 10 uM using CHKtide as substrate incubated for 30 mins in presence of [gamma-33P]ATP by filter binding method relative to control.

For experiment [2], the target named is Ribosomal protein S6 kinase alpha-1 (Homo sapiens) (UniProt Q15418). The experiment in a line: Inhibition of recombinant human N-terminal His6-tagged RSK1 (1 to 735 residues) expressed in baculovirus infected Sf21 cells assessed as remaining activity at 10 uM using KKLNRTLSVA as substrate incubated for 30 mins in presence of [gamma-33P]ATP by filter binding assay relative to control.

For experiment [3], the target named is MAP kinase-activated protein kinase 5 (Homo sapiens) (UniProt Q8IW41). Briefly: Inhibition of recombinant human His6-tagged PRAK (1 to 471 residues) expressed in baculovirus infected Sf21 cells assessed as remaining activity at 10 uM using phosphorylase b peptide as substrate incubated for 30 mins in presence of [gamma-33P]ATP by filter binding method relative to control. The gist of the method:
(§1)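 Robotic radiometric panel assay, 30 min at room temperature (21 °C), with 10 mM magnesium acetate. […] Compound at 1 or 10 µM. Residual activity expressed relative to compound-free control; triplicate average ± S.D.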

Experiment [4] concerns the target Phosphorylase b kinase gamma catalytic chain, skeletal muscle/heart isoform (Homo sapiens) (UniProt Q16816). The experiment in a line: Inhibition of recombinant human N-terminal GST-tagged PHKgamma1 (2 to 297 residues) expressed in Escherichia coli assessed as remaining activity at 1 uM using phosphorylase b peptide as substrate incubated for 30 mins in presence of [gamma-33P]ATP by filter binding method relative to control. The gist of the method:
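Incubation was 30 min at room temperature (21 °C) under conditions linear with time and enzyme amount. Activity is reported as percent of control lacking compound, triplicate mean ± S.D.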

Experiment [5] addresses MAP kinase-interacting serine/threonine-protein kinase 2 (Homo sapiens) (UniProt Q9HBH9). Briefly: Inhibition of recombinant human N-terminal GST/C-terminal His6-tagged MNK2alpha (2 to 465 residues) expressed in Escherichia coli assessed as remaining activity at 10 uM using eIF4E as substrate incubated for 30 mins in presence of [gamma-33P]ATP by filter binding method relative to control.

The target in a further experiment is mTORC2 (Homo sapiens) (UniProt P42345+Q6R327+Q9BVC4+Q9BPZ7). To be noted: HEK293, dose 30-1000 nM, time 30.0 min.
The target in experiment [6] is Homeodomain-interacting protein kinase 2 (Homo sapiens) (UniProt Q9H2X6). The experiment in a line: Inhibition of recombinant human N-terminal GST-tagged HIPK2 (165 to 564 residues) expressed in Escherichia coli assessed as remaining activity at 10 uM using MBP as substrate incubated for 30 mins in presence of [gamma-33P]ATP by filter binding method relative to control. The gist of the method:
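Radiometric kinase panel run robotically at room temperature (21 °C) for 30 min, linear in time and enzyme. […] Activity is expressed as percent of control without compound, from triplicate determinations ± S.D.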

Experiment [7] has as its target Serine/threonine-protein kinase Nek2 (Homo sapiens) (UniProt P51955). The experiment in a line: Inhibition of recombinant human N-terminal His6-tagged NEK2A (1 to 445 residues) expressed in baculovirus infected Sf21 cells assessed as remaining activity at 10 uM using RFRRSRRMI as substrate incubated for 30 mins in presence of [gamma-33P]ATP by filter binding method relative to control.

Experiment [8] has as its target Calcium/calmodulin-dependent protein kinase kinase 2 (Homo sapiens) (UniProt Q96RR4). Briefly: Inhibition of recombinant human N-terminal GST-tagged CAMKKbeta (1 to 541 residues) expressed in Escherichia coli assessed as remaining activity at 1 uM using DGEFLRTSCGSPNYAARRR as substrate incubated for 30 mins in presence of [gamma-33P]ATP by filter binding method relative to control. In a few lines:
as §1

For a further experiment, the system named is MEF. Briefly: Inhibition of mTORC2 in serum starved Rictor knockout MEF cells assessed as reduction IGF1-stimulated AKT phosphorylation at Thr308 residue at 100 to 1000 nM incubated for 20 mins by immunoblot analysis. The experiment is classed as cell-based. To be noted: Mus musculus, dose 100-1000 nM. In a few lines: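 Serum withdrawn 16 h. Inhibitor or vehicle given 30 min before stimulation with 50 ng/ml IGF-1 for 20 min. Lysed in Tris lysis buffer and immunoblotted for Akt Thr308 phosphorylation with ECL detection. Applies to HEK-293 and to wild-type, Rictor, Sin1 or mLST8 knockout MEFs. Three independent experiments.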
(Immunoblotting shows a protein as a band on a membrane.)

Experiment [9] concerns the target Fibroblast growth factor receptor 1 (Homo sapiens) (UniProt P11362). The experiment in a line: Inhibition of recombinant human N-terminal His6-tagged FGFR1 (400 to 820 residues) expressed in baculovirus infected Sf21 cells assessed as remaining activity at 1 uM using Poly(Glu,Tyr) as substrate incubated for 30 mins in presence of [gamma-33P]ATP by filter binding method relative to control. The gist of the method: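 Panel assays were run for 30 min at 21 °C, within the linear range for time and enzyme. […] Results are percent activity remaining relative to compound-free control, averaged from triplicate ± S.D.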

In experiment [10] the target is Tyrosine-protein kinase Yes (Homo sapiens) (UniProt P07947). The experiment in a line: Inhibition of recombinant human N-terminal His6-tagged YES1 (1 to 543 residues) expressed in baculovirus infected Sf21 cells assessed as remaining activity at 1 uM using Poly(Glu,Tyr) as substrate incubated for 30 mins in presence of [gamma-33P]ATP by filter binding assay relative to control. The gist of the method: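 Radiometric panel assay run robotically at 21 °C for 30 min, linear in time and enzyme. […] Activity is expressed as percentage of the compound-omitted control, averaged from triplicates ± S.D.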

Experiment [11] addresses Serine/threonine-protein kinase BRSK2 (Homo sapiens) (UniProt Q8IWQ3). The experiment in a line: Inhibition of recombinant human N-terminal His6-tagged BRSK2 (2 to 674 residues) expressed in baculovirus infected Sf21 cells assessed as remaining activity at 10 uM using KKLNRTLSFAEPG as substrate incubated for 30 mins in presence of [gamma-33P]ATP by filter binding method relative to control. In a few lines:
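Assays ran 30 min at 21 °C, robotically and in the linear range. Remaining activity is given relative to incubations lacking compound, as the average of triplicate determinations ± S.D.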

The target of experiment [12] is Dual specificity tyrosine-phosphorylation-regulated kinase 1A (Homo sapiens) (UniProt Q13627). The experiment in a line: Inhibition of recombinant human N-terminal GST-tagged DYRK1A (1 to 502 residues) expressed in Escherichia coli assessed as remaining activity at 1 uM using KKISGRLSPIMTEQ as substrate incubated for 30 mins in presence of [gamma-33P]ATP by filter binding method relative to control. The gist of the method:
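Run robotically for 30 min at 21 °C under linear conditions. Compound at 1 or 10 µM. Percentage activity remaining versus control without compound, triplicate mean ± S.D.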

Active and inactive are the calls of the source. The rule behind the calls is not given here.

Chain of MAP/microtubule affinity-regulating kinase 3 (Homo sapiens) (P27448 whole entry, looked up, the tested form may be a part): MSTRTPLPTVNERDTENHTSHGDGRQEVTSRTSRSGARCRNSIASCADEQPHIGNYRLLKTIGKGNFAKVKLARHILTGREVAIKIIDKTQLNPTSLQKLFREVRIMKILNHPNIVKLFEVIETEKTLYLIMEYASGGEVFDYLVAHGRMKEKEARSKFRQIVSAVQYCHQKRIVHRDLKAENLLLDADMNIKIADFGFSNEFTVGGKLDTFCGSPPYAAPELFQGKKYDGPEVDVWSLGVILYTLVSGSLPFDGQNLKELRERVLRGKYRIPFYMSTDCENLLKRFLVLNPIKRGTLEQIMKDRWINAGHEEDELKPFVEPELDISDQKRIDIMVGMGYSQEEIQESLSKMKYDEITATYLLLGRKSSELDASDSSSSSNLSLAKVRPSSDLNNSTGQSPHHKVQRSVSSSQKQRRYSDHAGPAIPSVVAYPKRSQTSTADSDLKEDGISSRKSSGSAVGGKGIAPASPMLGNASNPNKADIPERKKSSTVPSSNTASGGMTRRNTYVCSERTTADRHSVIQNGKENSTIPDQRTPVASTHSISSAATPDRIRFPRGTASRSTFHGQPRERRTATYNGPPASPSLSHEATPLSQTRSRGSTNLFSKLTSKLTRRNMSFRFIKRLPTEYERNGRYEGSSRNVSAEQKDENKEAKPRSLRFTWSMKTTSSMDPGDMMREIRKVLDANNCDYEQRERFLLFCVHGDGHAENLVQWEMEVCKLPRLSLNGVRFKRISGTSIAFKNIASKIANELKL
Chain of Fibroblast growth factor receptor 1 (Homo sapiens) (P11362 22-822 limits assumed): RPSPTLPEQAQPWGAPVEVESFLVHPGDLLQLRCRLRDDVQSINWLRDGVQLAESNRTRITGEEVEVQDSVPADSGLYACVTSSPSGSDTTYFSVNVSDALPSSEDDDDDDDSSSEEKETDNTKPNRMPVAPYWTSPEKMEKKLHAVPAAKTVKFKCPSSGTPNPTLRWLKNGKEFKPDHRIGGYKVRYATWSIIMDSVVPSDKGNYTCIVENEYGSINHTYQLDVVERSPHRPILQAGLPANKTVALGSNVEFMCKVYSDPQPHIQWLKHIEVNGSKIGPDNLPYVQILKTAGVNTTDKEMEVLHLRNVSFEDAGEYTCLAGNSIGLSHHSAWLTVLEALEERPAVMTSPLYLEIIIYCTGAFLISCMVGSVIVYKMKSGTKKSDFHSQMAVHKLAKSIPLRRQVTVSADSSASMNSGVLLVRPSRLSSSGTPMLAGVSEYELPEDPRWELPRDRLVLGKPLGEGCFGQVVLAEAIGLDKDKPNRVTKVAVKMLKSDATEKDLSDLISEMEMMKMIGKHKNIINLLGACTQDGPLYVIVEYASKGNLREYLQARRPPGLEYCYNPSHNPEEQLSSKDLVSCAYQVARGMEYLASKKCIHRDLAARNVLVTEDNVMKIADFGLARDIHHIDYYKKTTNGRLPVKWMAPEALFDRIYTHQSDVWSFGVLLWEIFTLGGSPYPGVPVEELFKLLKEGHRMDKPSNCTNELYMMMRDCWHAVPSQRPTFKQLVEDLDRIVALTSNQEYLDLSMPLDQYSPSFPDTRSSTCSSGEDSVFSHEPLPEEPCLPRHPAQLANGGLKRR
Chain of MAP kinase-interacting serine/threonine-protein kinase 2 (Homo sapiens) (Q9HBH9 whole entry, looked up, the tested form may be a part): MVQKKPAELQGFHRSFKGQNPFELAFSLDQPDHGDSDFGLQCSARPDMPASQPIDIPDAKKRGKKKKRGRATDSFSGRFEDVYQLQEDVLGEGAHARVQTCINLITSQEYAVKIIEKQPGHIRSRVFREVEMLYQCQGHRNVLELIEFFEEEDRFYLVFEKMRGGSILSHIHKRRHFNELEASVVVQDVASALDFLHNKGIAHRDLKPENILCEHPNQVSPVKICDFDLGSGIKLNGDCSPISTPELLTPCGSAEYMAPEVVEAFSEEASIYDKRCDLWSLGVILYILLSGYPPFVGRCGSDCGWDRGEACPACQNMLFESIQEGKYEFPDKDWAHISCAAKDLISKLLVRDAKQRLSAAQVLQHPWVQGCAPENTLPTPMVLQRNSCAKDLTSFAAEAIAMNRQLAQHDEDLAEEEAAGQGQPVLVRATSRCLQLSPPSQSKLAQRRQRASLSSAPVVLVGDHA
Chain of Serine/threonine-protein kinase BRSK2 (Homo sapiens) (Q8IWQ3 whole entry, the tested form may be a part): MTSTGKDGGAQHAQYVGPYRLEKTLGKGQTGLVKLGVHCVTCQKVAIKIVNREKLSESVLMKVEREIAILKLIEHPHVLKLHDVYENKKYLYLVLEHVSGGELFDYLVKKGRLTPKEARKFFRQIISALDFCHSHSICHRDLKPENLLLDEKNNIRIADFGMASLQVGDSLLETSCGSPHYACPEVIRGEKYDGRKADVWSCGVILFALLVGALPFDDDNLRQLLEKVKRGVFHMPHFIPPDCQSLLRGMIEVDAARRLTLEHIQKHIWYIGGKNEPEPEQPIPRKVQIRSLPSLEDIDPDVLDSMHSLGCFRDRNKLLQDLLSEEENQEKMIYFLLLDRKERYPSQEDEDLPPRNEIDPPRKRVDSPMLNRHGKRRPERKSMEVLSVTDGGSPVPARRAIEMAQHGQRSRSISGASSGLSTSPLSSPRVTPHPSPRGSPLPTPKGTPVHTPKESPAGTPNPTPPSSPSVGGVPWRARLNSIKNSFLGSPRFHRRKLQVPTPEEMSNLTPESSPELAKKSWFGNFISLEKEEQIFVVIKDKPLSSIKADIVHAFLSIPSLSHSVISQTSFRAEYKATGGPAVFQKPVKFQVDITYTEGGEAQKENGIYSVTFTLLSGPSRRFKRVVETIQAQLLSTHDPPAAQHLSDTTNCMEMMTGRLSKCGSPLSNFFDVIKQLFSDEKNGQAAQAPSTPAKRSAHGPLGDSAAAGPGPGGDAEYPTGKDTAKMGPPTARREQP
Chain of Serine/threonine-protein kinase Nek2 (Homo sapiens) (P51955 whole entry, the tested form may be a part): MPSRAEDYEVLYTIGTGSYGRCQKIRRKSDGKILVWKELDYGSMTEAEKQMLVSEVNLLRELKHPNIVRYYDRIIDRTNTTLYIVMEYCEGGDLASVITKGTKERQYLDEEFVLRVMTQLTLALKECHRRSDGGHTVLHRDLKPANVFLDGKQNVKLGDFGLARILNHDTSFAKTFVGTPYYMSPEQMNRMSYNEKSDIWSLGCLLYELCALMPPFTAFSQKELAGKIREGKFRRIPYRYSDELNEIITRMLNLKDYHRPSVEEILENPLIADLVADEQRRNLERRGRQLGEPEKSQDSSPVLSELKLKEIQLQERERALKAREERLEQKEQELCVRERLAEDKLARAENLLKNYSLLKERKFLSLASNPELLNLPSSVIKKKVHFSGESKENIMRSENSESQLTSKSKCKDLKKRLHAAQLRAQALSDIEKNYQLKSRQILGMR
Chain of Tyrosine-protein kinase Yes (Homo sapiens) (P07947 2-543 limits assumed): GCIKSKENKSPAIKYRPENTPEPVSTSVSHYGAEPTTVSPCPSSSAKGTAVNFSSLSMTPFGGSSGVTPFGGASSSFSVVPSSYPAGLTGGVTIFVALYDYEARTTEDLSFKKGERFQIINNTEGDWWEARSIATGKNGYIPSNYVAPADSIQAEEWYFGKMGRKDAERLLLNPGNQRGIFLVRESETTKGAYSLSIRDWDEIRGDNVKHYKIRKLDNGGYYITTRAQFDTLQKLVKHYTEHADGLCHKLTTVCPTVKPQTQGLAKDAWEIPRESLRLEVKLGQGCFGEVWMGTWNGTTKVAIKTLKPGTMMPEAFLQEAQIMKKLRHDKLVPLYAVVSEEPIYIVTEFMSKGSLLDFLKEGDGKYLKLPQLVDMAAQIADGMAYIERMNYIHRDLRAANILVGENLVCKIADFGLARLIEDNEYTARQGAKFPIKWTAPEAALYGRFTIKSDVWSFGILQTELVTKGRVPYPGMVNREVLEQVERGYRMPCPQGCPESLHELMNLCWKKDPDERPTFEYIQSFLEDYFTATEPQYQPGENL
Chain of Ribosomal protein S6 kinase alpha-1 (Homo sapiens) (Q15418 whole entry, the tested form may be a part): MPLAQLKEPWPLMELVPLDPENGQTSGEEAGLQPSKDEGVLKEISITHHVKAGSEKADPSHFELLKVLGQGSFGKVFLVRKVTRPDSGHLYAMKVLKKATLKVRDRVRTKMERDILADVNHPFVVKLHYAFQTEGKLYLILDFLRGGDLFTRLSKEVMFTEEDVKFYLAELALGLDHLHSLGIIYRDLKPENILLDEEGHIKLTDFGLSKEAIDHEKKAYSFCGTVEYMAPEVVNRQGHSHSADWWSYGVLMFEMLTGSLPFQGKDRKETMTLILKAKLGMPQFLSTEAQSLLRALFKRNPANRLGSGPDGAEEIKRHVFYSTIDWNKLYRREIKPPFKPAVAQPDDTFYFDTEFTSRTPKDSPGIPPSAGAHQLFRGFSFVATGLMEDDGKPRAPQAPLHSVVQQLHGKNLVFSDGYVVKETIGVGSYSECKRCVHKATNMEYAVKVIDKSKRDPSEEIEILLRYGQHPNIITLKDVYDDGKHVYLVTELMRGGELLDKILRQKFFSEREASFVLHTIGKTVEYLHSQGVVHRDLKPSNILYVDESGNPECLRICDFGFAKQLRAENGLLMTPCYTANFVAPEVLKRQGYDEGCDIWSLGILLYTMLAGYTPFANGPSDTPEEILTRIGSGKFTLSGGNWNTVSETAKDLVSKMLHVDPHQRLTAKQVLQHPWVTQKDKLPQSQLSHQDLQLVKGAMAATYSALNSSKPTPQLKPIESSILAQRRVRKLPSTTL
Chain of MAP kinase-activated protein kinase 5 (Homo sapiens) (Q8IW41 whole entry, the tested form may be a part): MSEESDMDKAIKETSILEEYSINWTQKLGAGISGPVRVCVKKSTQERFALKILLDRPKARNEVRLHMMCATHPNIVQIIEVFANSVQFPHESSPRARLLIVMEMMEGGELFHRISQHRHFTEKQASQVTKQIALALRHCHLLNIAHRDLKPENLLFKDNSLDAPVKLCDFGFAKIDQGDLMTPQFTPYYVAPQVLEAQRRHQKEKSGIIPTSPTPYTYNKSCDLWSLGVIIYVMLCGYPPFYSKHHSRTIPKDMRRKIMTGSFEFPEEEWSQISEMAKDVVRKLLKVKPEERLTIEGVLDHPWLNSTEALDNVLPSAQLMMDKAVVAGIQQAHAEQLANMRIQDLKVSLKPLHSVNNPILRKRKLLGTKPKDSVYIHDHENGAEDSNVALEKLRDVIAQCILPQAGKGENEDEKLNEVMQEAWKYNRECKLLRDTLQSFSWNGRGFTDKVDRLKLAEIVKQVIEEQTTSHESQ

As for `COc1ccc(-c2ccc3c(N4CCOCC4)nc(N4C[C@@H](C)O[C@@H](C)C4)nc3n2)cc1CO` [Ku-0063794], the Activity came out at 93% in experiment [1]; 86% in [2]; 87% in experiment [3]; 89% in [4]; 92% in [5]; 89% in experiment [6]. The Activity was found to be 86% in experiment [7]; 108% in experiment [8]; 102% in experiment [9]; 94% in [10]; 72% in experiment [11]; 94% in experiment [12]. On mTORC2 (Homo sapiens), the inhibition result is “Dose-Dependent Effect”. Further, the inhibition entry in the experiment with MEF was “Active”.
